Results taken from ChEMBL document CHEMBL1156763, “1,8-Naphthyridines VIII. Novel 5-aminoimidazo[1,2-a] [1,8]naphthyridine-6-carboxamide and 5-amino[1,2,4]triazolo[4,3-a] [1,8]naphthyridine-6-carboxamide derivatives showing potent analgesic or anti-inflammatory activity, respectively, and completely devoid of acute gastrolesivity” (Eur J Med Chem, 2010).

What was measured:
[1] = test system: Mus musculus; assay: Analgesic activity in Swiss mouse assessed as inhibition of acetic acid-induced writhing response at 50 mg/kg, po administered 1 hr before acetic acid challenge measured for 30 mins relative to control; format: functional
In short: (§1)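 Mice of either sex (25–35 g), fasted overnight, dosed by oral gavage with test agent suspended in 0.5% methylcellulose; controls got vehicle alone. Each hind-limb full extension counted as a writhe over 30 min after the noxious agent. % inhibition from treated vs control writhing; groups of 8–10; Student's t-test. Dosing starts at 100 mg/kg, then halved stepwise.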

[2] = test system: Mus musculus; assay: Sedative activity in Swiss mouse assessed as inhibition of spontaneous locomotor activity at 100 mg/kg, po dose measured for every 5 mins up to 90 mins; format: organism-based; set-up: dose 100 mg/kg, route oral
In short: (§2)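 Overnight-fasted mice given compound (0.5% methylcellulose) or vehicle by oral gavage, then housed singly in an activity cage. Locomotion auto-recorded in 5-min intervals for 90 min; pulses of the final 30 min scored. % inhibition versus controls; runs between 9.00 and 13.00; groups of 8–10; Student's t-test.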

[3] = test system: Rattus norvegicus; assay: Acute gastrolesivity in Wistar rat assessed as appearance of gastric damage at 200 mg/kg, po after 5 hrs; format: toxicity, organism-based, Stomach; set-up: dose 200 mg/kg, route oral; details: in vivo
In short: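 Wistar rats (250–300 g), either sex, fasted overnight; compound suspended in 0.5% methylcellulose, single oral gavage at 200 mg kg^-1 (1 mL 100 g^-1). Stomachs excised 5 h later, fixed in 2% formalin, opened along greater curvature, examined by stereomicroscope by blinded observer. Reported as number of animals with gastric damage over treated animals (eight per group).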

[4] = test system: Rattus norvegicus; assay: Antiinflammatory activity against carrageenan-induced paw edema in Wistar rat assessed as inhibition of hind paw edema at 100 mg/kg, po administered 1 hr prior to carrageenan challenge measured after 3 hrs relative to control; format: functional
In short: (§3)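 Wistar rats of either sex (250–300 g), fasted overnight, gavaged with compound in 0.5% methylcellulose. 1 h later, 0.1 mL 1% carrageenan injected subcutaneously into the plantar hind paw. Paw volume read by plethysmometer right after injection and 3 h later. Control edema set as 100, % inhibition from swelling difference. Groups of 8–10; Student's t-test.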

[5] = test system: Rattus norvegicus; assay: Antiinflammatory activity against carrageenan-induced paw edema in Wistar rat assessed as inhibition of hind paw edema at 50 mg/kg, po administered 1 hr prior to carrageenan challenge measured after 3 hrs relative to control; format: functional; in short: as §3
[6] = test system: Rattus norvegicus; assay: Antiinflammatory activity against carrageenan-induced paw edema in Wistar rat assessed as inhibition of hind paw edema at 25 mg/kg, po administered 1 hr prior to carrageenan challenge measured after 3 hrs relative to control; format: functional; in short: as §3
[7] = test system: Rattus norvegicus; assay: Antiinflammatory activity against carrageenan-induced paw edema in Wistar rat assessed as inhibition of hind paw edema at 12.5 mg/kg, po administered 1 hr prior to carrageenan challenge measured after 3 hrs relative to control; format: functional; in short: as §3
[8] = test system: Rattus norvegicus; assay: Antiinflammatory activity against carrageenan-induced paw edema in Wistar rat assessed as inhibition of hind paw edema at 6.25 mg/kg, po administered 1 hr prior to carrageenan challenge measured after 3 hrs relative to control; format: functional; in short: as §3
[9] = test system: Rattus norvegicus; assay: Antiinflammatory activity against carrageenan-induced paw edema in Wistar rat assessed as inhibition of hind paw edema at 3.12 mg/kg, po administered 1 hr prior to carrageenan challenge measured after 3 hrs relative to control; format: functional; in short: as §3
[10] = test system: Rattus norvegicus; assay: Antiinflammatory activity against carrageenan-induced paw edema in Wistar rat assessed as inhibition of hind paw edema at 1.6 mg/kg, po administered 1 hr prior to carrageenan challenge measured after 3 hrs relative to control; format: functional; in short: as §3
[11] = test system: Mus musculus; assay: Analgesic activity in Swiss mouse assessed as inhibition of acetic acid-induced writhing response at 100 mg/kg, po administered 1 hr before acetic acid challenge measured for 30 mins relative to control; format: functional; in short: as §1
[12] = test system: Mus musculus; assay: Analgesic activity in Swiss mouse assessed as inhibition of acetic acid-induced writhing response at 25 mg/kg, po administered 1 hr before acetic acid challenge measured for 30 mins relative to control; format: functional; in short: as §1
[13] = test system: Mus musculus; assay: Analgesic activity in Swiss mouse assessed as inhibition of acetic acid-induced writhing response at 12.5 mg/kg, po administered 1 hr before acetic acid challenge measured for 30 mins relative to control; format: functional; in short: as §1
[14] = test system: Mus musculus; assay: Analgesic activity in Swiss mouse assessed as inhibition of acetic acid-induced writhing response at 6.25 mg/kg, po administered 1 hr before acetic acid challenge measured for 30 mins relative to control; format: functional; in short: as §1
[15] = test system: Mus musculus; assay: Sedative activity in Swiss mouse assessed as inhibition of spontaneous locomotor activity at 50 mg/kg, po dose measured for every 5 mins up to 90 mins; format: organism-based; set-up: dose 50 mg/kg, route oral; in short: as §2
[16] = test system: Mus musculus; assay: Sedative activity in Swiss mouse assessed as inhibition of spontaneous locomotor activity at 12.5 mg/kg, po dose measured for every 5 mins up to 90 mins; format: organism-based; set-up: dose 12.5 mg/kg, route oral; in short: as §2
[17] = test system: Mus musculus; assay: Sedative activity in Swiss mouse assessed as inhibition of spontaneous locomotor activity at 10 mg/kg, po dose measured for every 5 mins upto 90 mins; format: functional; in short: as §2
[18] = test system: Rattus norvegicus; assay: Antiinflammatory activity against carrageenan-induced paw edema in Wistar rat assessed as inhibition of hind paw edema at 10 mg/kg, po administered 1 hr prior to carrageenan challenge measured after 3 hrs relative to control; format: functional; in short: as §3
[19] = species on record: Mus musculus; assay: animal or person; details: Swiss, po, read-out: INH

SMILES: CCNC(=O)c1c(NCC(C)C)c2cccnc2n2c(C(C)C)nnc12
- inhibition in vivo at 50 mg/kg [1]: 21%
- inhibition at 100 mg/kg [2]: 48%
- Activity [3]: Non-toxic
- inhibition in vivo at 100 mg/kg [4]: 60%
- inhibition in vivo at 50 mg/kg [5]: 50%
- inhibition in vivo at 25 mg/kg [6]: 47%
- inhibition in vivo at 12.5 mg/kg [7]: 49%
- inhibition in vivo at 6.25 mg/kg [8]: 40%
- inhibition in vivo at 3.12 mg/kg [9]: 35%
- inhibition in vivo at 1.6 mg/kg [10]: 18%
- inhibition in vivo at 100 mg/kg [11]: 81%

SMILES: CCOc1cnc2c(C(=O)N(CC)CC)c(N3CCN(C)CC3)c3cccnc3n12
- inhibition in vivo at 50 mg/kg [1]: 62%
- inhibition in vivo at 25 mg/kg [12]: 54%
- inhibition in vivo at 12.5 mg/kg [13]: 48%
- inhibition in vivo at 6.25 mg/kg [14]: 17%
- inhibition at 100 mg/kg [2]: 60%
- inhibition at 50 mg/kg [15]: 46%
- inhibition at 12.5 mg/kg [16]: 15%
- Activity [3]: Non-toxic
- inhibition in vivo at 100 mg/kg [4]: 26%
- inhibition in vivo at 100 mg/kg [11]: 97%

SMILES: CN1C(=O)CN=C(c2ccccc2)c2cc(Cl)ccc21 [DIAZEPAM]
- inhibition in vivo at 10 mg/kg [17]: 98%

SMILES: COc1ccc2c(c1)c(CC(=O)O)c(C)n2C(=O)c1ccc(Cl)cc1 [INDOMETHACIN]
- inhibition in vivo at 10 mg/kg [18]: 51%
- inhibition in vivo at 10 mg/kg [19]: 84%
